Where “and” joins values, the source holds several entries; their conditions need not be identical. Equal entries are not always repeated. Records with an inconclusive call do not appear. Calls of active or inactive are those of the source.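 Rule for the calls: active = rising curve reaching 40% of the stimulating control's effect at or below the top valid tested dose; inconclusive = flat curve between 30 and 70% of control, or poor fit; inactive = falling curves and all the rest.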
The molecules below were run against Scavenger receptor class B member 1 (Mus musculus) (UniProt Q61009) (assay: increase of Alexa488-HDL binding at mSR-BI cells – ldlA[mSR-BI] cells, powder samples, set 2, orthogonal assay for SR-BI HDL uptake inhibitor project, dose response (AID 588810)). Conditions: ldlA[mSR-BI] CHO cells, Alexa488-HDL binding fluorescence, 3 h.
Sequence of Scavenger receptor class B member 1 (Mus musculus) (Q61009 whole entry, looked up): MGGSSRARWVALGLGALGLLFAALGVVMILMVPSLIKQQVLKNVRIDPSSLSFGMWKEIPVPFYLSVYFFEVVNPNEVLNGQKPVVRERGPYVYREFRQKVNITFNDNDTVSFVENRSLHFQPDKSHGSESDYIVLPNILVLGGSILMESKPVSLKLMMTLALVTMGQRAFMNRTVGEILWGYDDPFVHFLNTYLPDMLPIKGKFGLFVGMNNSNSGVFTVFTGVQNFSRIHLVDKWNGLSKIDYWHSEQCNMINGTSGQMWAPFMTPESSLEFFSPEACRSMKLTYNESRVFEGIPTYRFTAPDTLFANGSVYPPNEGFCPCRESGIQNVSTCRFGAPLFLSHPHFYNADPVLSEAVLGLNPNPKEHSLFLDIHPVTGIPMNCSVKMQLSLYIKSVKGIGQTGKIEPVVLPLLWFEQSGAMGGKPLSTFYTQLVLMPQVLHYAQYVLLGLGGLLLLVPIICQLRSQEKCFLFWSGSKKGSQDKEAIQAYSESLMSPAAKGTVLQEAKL
In short: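 Benchmarks: positive control BLT-1 1 µM; Material: ldlA CHO cells expressing mouse SR-BI (ldlA[mSR-BI]); Also added: Alexa488-HDL with apolipoprotein-linked dye, 10 µg/mL; Technique: bottom-read fluorescence after two PBS washes; Compound dosing: dose series of compound; Timing: cells seeded one day ahead, 3 h HDL-compound exposure at 37 °C.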

Structure (SMILES)	AC40
COc1ccc(-c2nc(CC(=O)N(C3CCCCC3)C(C)C(=O)NC3CCCC3)co2)cc1OC (stereo not drawn)	1.36 µM
CC(C(=O)NC1CCCC1)N(C(=O)Cn1nnc(-c2ccc3c(c2)OCO3)n1)C1CCCCC1 (stereo not drawn)	0.214 µM
COc1cc(OC)cc(C(=O)Nc2nc(-c3ccc4c(c3)CCN4C(=O)CN(C)C)cs2)c1	0.232 µM
CCC(=O)Nc1ccc(-c2csc(NC(=O)c3cccc(OC)c3)n2)cc1	0.347 µM
CC(=O)N1CCc2cc(-c3nc(NC(=O)c4cccc(OC(F)(F)F)c4)sc3C)ccc21	0.488 µM
CCC(=O)N1CCc2cc(-c3csc(NCc4cc(OC)cc(OC)c4)n3)ccc21	0.912 µM
COc1ccc(-c2nnn(CC(=O)N(CC(=O)N(C)C3CCCC3)C3CCCCC3)n2)cc1OC	4.95 µM
C[C@@H](C(=O)NC1CCCC1)N(C(=O)Cn1nnc(-c2ccc3c(c2)OCO3)n1)C1CCCCC1	4.69 µM
C[C@H](C(=O)NC1CCCC1)N(C(=O)Cn1nnc(-c2ccc3c(c2)OCO3)n1)C1CCCCC1	0.169 µM
COc1ccc(-c2nnn(CC(=O)N(CC(=O)N3CCCCC3)C3CCCCC3)n2)cc1OC	11.8 µM
CCC(=O)N1CCc2cc(-c3csc(NC(=O)c4cc5ccccc5o4)n3)ccc21	1.58 µM
CCC(=O)N1CCc2cc(-c3csc(NC(=O)c4ccco4)n3)ccc21	0.312 µM and 2.27 µM
CCC(=O)N1CCc2cc(-c3csc(NC(=O)c4cc(OC)c(OC)c(OC)c4)n3)ccc21	0.0222 µM
COc1ccc(-c2cc(CC(=O)N(C3CCCCC3)C(C)C(=O)NC3CCCC3)no2)cc1OC (stereo not drawn)	0.145 µM
O=C(Nc1nc(-c2ccc3c(c2)CCN3)cs1)c1ccco1	0.295 µM
O=C(CN(C(=O)Cn1nnc(-c2ccc3c(c2)OCO3)n1)C1CCCCC1)NC1CCCC1	0.337 µM
CCC(=O)N1CCc2cc(-c3csc(NC(=O)c4ccc(F)c(OC)c4)n3)ccc21	0.358 µM
COc1ccc(-c2nnn(CC(=O)N(C3CCCCC3)C(C)C(=O)NC3CCCC3)n2)cc1OC (stereo not drawn)	0.437 µM

Other lines, results leading:

AC40	Structure (SMILES)
0.00607 µM	CCC(=O)N1CC(C)(C)c2cc(-c3csc(NC(=O)c4cc(OC)cc(OC)c4)n3)ccc21
0.231 µM	COc1ccc(-c2nnn(CC(=O)N(CC(=O)NC3CCCC3)C3CCCCC3)n2)cc1OC
0.324 µM	COC(=O)N1CCc2cc(-c3csc(NC(=O)c4cc(OC)cc(OC)c4)n3)ccc21
0.454 µM	CCC(=O)N1CCc2cc(-c3csc(NC(=O)c4cccc(OC)c4)n3)ccc21
0.0245 µM	COc1cc(OC)cc(C(=O)Nc2nc(-c3ccc4c(c3)CCN4C(=O)OC(C)(C)C)cs2)c1
0.943 µM	CCC(=O)N1CCc2cc(-c3csc(NC(=O)c4cccc(OC(F)(F)F)c4)n3)ccc21
0.382 µM	CCC(=O)N1CCc2cc(-c3csc(NC(=O)c4cc(OC)cc(OC)c4)n3)ccc21
0.672 µM	CCC(=O)n1ccc2cc(-c3csc(NC(=O)c4cc(OC)cc(OC)c4)n3)ccc21
0.0218 µM	COCC(=O)N1CCc2cc(-c3csc(NC(=O)c4cc(OC)cc(OC)c4)n3)ccc21
0.0571 µM	CCC(=O)N1CC(C)(C)c2cc(-c3csc(NC(=O)c4ccco4)n3)ccc21
> 80 µM (inactive)	Cc1ccc2oc(-c3cccc(NC(=O)c4cc(-n5cnnc5)ccc4Cl)c3)nc2c1
0.371 µM	COc1cc(OC)cc(C(=O)Nc2nc(-c3ccc4c(c3)CCN4C(C)=O)cs2)c1
0.0733 µM	C[C@@H]1CN([C@H](C)CO)C(=O)c2cc(NC(=O)Cc3cn(C)c4ccccc34)ccc2O[C@H]1CN(C)S(=O)(=O)c1ccc(Cl)cc1
0.0127 µM	CCNC(=O)N1CCc2cc(-c3csc(NC(=O)c4cc(OC)cc(OC)c4)n3)ccc21
1.64 µM	COc1c(NC(=O)C(=O)c2ccc(OCCN3CCOCC3)c3ccccc23)cc(C(C)(C)C)cc1NS(C)(=O)=O
